Source: ChEMBL document CHEMBL5036319, “Discovery of Novel Benzothiazepinones as Irreversible Covalent Glycogen Synthase Kinase 3β Inhibitors for the Treatment of Acute Promyelocytic Leukemia” (J Med Chem, 2021)
Calls of active or inactive are those of the source. The rule behind the calls is not given here.

Legend:
[1] = target: Vascular endothelial growth factor receptor 1 (Homo sapiens) (UniProt P17948); assay: Inhibition of Flt-1 (unknown origin) at 100 uM incubated for 60 mins by ELISA relative to control
In short: (§1)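 Tyrosine kinase ELISA on plates precoated with poly(Glu,Tyr) 4:1 substrate. Reaction used 10 μM ATP in buffer (50 mM HEPES pH 7.4, 50 mM MgCl2, 0.5 mM MnCl2, 0.2 mM Na3VO4, 1 mM DTT) with compound in 1% DMSO. Purified kinase started the reaction, 60 min at 37 °C. Detection by anti-phosphotyrosine PY99 then HRP anti-mouse IgG with o-phenylenediamine/H2O2. Read at 490 nm; inhibition = [1 − A490/A490 control] × 100%.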

[2] = target: Vascular endothelial growth factor receptor 2 (Homo sapiens) (UniProt P35968); assay: Inhibition of KDR (unknown origin) at 100 uM incubated for 60 mins by ELISA relative to control; in short: as §1
[3] = target: Fibroblast growth factor receptor 1 (Homo sapiens) (UniProt P11362); assay: Inhibition of FGFR1 (unknown origin) at 100 uM incubated for 60 mins by ELISA relative to control; in short: as §1
[4] = target: Proto-oncogene tyrosine-protein kinase receptor Ret (Homo sapiens) (UniProt P07949); assay: Inhibition of RET (unknown origin) at 100 uM incubated for 60 mins by ELISA relative to control; in short: as §1
[5] = target: T1, Glycogen synthase kinase-3 beta (Homo sapiens, UniProt P49841); assay: Non-competitive inhibition of recombinant human GSK-3beta using GS-2 peptide as substrate at 2 to 4 uM incubated for 10 mins in presence of varying levels of ATP by double reciprocal plot analysis; conditions: dose 2-4 µM
Target sequence in this assay (P49841 whole entry, looked up): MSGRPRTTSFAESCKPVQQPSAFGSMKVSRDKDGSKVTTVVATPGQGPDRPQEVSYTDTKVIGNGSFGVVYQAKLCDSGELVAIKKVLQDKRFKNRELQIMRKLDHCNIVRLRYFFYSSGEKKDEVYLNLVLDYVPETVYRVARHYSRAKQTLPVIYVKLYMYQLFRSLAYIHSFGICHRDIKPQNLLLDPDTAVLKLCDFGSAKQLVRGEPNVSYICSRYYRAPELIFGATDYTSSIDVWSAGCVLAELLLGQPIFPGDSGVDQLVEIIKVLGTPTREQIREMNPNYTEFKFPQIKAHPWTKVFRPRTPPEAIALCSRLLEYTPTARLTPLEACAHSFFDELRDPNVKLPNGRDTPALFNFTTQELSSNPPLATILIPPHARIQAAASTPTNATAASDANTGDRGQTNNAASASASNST

Raji = assay: Cytotoxicity against human Raji cells assessed as reduction in cell viability measured after 24 hrs by CCK-8 assay; type: functional, cell-based
In short: (§2)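 Cells were grown in RPMI-1640 or high-glucose DMEM with 10% FBS at 37 °C, 5% CO2, and seeded at 3 × 10^4 cells/well. Exposure was 24 h across serial concentrations (0−1000 μM in the screen). […] Three independent experiments, mean ± SEM.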

[6] = target: T1, Glycogen synthase kinase-3 beta; assay: Irreversible inhibition of recombinant human GSK-3beta preincubated for upto 10 mins by double reciprocal plot analysis; conditions: time min <=10, TDE = time-dependent effect
In short: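 Irreversibility tested in the Kinase-Glo GSK-3β assay. Inhibitor at 6.25 and 12.5 μM was preincubated with enzyme for 0, 5 or 10 min. Each point is the mean of two separate experiments done in triplicate.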
Target sequence in this assay (P49841 whole entry, looked up): as above

MOLT-4 = assay: Cytotoxicity against human MOLT-4 cells assessed as reduction in cell viability measured after 24 hrs by CCK-8 assay; type: functional, cell-based; conditions: MOLT-4, 24 h; in short: as §2
[7] = target: T1, Glycogen synthase kinase-3 beta; assay: Inhibition of recombinant human GSK-3beta using GS-2 peptide as substrate incubated for 30 mins in presence of ATP by kinase-glo luminescence assay
Target sequence in this assay (P49841 whole entry): as the sequence (P49841 whole entry, looked up) above

HL-60 = assay: Cytotoxicity against human HL-60 cells assessed as reduction in cell viability measured after 24 hrs by CCK-8 assay; type: functional, cell-based; conditions: HL-60, 24 h; in short: as §2
[8] = Thiol reactivity of compound with mercaptoethanol measured after 24 hrs by 1H-NMR analysis; type: physicochemical
[9] = target: Receptor tyrosine-protein kinase erbB-4 (Homo sapiens) (UniProt Q15303); assay: Inhibition of ERBB4 (unknown origin) at 100 uM incubated for 60 min by ELISA relative to control; in short: as §1
[10] = target: Mast/stem cell growth factor receptor Kit (Homo sapiens) (UniProt P10721); assay: Inhibition of c-Kit (unknown origin) at 100 uM incubated for 60 mins by ELISA relative to control; in short: as §1
[11] = target: T1, Glycogen synthase kinase-3 beta; assay: Non-competitive inhibition of recombinant human GSK-3beta at 2 to 4 uM using varying concentration of GS-2 as substrate incubated for 10 mins in presence of ATP by double reciprocal plot analysis; conditions: dose 2-4 µM
Target sequence in this assay (P49841 whole entry, looked up): as above

[12] = target: Platelet-derived growth factor receptor alpha (Homo sapiens) (UniProt P16234); assay: Inhibition of PDGFRalpha (unknown origin) at 100 uM incubated for 60 mins by ELISA relative to control; in short: as §1
NB-4 = assay: Cytotoxicity against human NB-4 cells assessed as reduction in cell viability measured after 24 hrs by CCK-8 assay; type: functional, cell-based; conditions: NB-4, 24 h; in short: as §2
[13] = target: Platelet-derived growth factor receptor beta (Homo sapiens) (UniProt P09619); assay: Inhibition of PDGFRbeta (unknown origin) at 100 uM incubated for 60 mins by ELISA relative to control; in short: as §1
[14] = target: Glycogen synthase kinase-3 alpha (Homo sapiens) (UniProt P49840); assay: Inhibition of recombinant human GSK-3alpha at 100 uM by mobility shift assay relative to control
[15] = Cytotoxicity against human L02 cells assessed as cell viability at 0 to 50 uM incubated for 24 hrs by CCK-8 assay relative to control; type: cell-based; conditions: dose 0-50 µM, read-out: Activity
In short: (§3)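 HUVEC and LO2 normal cells were cultured in RPMI-1640 or DMEM with 10% FBS at 37 °C, 5% CO2, and seeded at 3 × 10^4 cells/well. They were exposed for 24 h to graded concentrations. CCK-8 incubation was 3 h at 37 °C, with A450 read and viability expressed versus untreated control. Three independent experiments, mean ± SEM.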

NB4-DR1 = assay: Antiproliferative activity against human NB4-DR1 cells assessed as reduction in cell viability incubated for 24 hrs by CCK-8 assay; type: functional, cell-based; conditions: NB4-DR1, 24 h; in short: as §2
[16] = target: Casein kinase 2 (Homo sapiens) (UniProt P67870+P68400+P19784+Q8NEV1); assay: Inhibition of CK2 (unknown origin) at 100 uM incubated for 60 mins by Millipore Kinase Profiler service relative to control
Homo sapiens = species on record: Homo sapiens; assay: Inhibition of PKA (unknown origin) at 100 uM incubated for 60 mins by Millipore Kinase Profiler service relative to control
[17] = Cytotoxicity against HUVEC assessed as cell viability at 0 to 50 uM incubated for 24 hrs by CCK-8 assay relative to control; type: cell-based; conditions: human, dose 0-50 µM, read-out: Activity; in short: as §3
[18] = target: Fibroblast growth factor receptor 1 (Homo sapiens) (UniProt P11362); assay: Inhibition of FGFR1 (unknown origin) incubated for 60 mins by ELISA; conditions: dose 100.0 µM

Sequence of Platelet-derived growth factor receptor alpha (Homo sapiens) (P16234 whole entry): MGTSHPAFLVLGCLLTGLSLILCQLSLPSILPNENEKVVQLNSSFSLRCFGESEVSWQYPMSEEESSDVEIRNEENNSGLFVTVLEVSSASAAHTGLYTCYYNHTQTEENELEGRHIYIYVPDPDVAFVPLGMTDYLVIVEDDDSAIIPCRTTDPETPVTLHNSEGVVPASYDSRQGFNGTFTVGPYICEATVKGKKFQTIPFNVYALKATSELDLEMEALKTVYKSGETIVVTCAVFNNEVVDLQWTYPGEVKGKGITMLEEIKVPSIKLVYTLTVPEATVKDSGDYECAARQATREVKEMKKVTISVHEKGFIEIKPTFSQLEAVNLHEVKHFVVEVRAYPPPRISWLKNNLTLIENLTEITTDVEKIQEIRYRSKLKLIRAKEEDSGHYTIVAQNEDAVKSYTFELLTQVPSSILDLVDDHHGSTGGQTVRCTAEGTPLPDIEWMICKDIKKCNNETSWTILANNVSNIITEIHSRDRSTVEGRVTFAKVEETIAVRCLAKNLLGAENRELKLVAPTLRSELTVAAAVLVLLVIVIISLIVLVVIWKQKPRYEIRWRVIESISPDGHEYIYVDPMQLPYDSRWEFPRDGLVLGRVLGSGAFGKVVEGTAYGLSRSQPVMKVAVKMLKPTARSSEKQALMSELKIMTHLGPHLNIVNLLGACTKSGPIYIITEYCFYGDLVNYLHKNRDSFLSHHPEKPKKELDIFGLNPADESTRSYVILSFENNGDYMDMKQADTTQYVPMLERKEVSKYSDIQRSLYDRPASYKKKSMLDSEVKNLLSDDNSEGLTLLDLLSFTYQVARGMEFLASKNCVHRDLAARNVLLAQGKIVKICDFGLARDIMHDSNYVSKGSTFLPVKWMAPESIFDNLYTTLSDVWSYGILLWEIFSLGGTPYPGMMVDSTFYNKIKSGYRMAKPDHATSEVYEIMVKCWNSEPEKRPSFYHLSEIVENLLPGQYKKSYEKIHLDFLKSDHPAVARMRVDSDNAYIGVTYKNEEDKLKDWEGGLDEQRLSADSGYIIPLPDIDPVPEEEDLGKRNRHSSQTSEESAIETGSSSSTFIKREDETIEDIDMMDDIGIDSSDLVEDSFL
Sequence of Mast/stem cell growth factor receptor Kit (Homo sapiens) (P10721 whole entry): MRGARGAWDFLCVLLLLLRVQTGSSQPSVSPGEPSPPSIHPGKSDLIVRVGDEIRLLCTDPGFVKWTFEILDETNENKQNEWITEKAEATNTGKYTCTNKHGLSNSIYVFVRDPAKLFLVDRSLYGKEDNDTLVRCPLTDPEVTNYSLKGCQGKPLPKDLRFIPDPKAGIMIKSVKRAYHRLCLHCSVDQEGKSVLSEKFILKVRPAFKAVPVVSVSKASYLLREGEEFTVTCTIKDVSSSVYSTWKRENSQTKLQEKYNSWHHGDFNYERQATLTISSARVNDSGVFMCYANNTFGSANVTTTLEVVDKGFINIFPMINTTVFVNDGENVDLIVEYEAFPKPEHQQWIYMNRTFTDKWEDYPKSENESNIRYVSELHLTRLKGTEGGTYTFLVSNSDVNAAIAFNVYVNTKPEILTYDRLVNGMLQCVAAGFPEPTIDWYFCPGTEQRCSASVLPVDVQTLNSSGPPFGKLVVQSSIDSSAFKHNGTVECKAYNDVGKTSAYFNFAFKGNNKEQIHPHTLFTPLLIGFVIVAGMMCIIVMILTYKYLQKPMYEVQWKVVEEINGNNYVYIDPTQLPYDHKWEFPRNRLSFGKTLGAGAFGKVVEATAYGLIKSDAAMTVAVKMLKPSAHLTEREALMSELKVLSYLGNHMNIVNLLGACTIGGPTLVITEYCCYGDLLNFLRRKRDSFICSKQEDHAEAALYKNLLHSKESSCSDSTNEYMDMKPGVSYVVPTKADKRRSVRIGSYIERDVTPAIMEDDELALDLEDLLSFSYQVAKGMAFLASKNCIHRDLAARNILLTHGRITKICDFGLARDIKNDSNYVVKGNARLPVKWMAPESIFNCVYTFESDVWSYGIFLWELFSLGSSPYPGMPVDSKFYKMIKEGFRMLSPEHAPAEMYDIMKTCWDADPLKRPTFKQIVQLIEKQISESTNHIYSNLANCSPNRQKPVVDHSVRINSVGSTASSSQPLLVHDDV
Sequence of Glycogen synthase kinase-3 alpha (Homo sapiens) (P49840 2-483 limits assumed): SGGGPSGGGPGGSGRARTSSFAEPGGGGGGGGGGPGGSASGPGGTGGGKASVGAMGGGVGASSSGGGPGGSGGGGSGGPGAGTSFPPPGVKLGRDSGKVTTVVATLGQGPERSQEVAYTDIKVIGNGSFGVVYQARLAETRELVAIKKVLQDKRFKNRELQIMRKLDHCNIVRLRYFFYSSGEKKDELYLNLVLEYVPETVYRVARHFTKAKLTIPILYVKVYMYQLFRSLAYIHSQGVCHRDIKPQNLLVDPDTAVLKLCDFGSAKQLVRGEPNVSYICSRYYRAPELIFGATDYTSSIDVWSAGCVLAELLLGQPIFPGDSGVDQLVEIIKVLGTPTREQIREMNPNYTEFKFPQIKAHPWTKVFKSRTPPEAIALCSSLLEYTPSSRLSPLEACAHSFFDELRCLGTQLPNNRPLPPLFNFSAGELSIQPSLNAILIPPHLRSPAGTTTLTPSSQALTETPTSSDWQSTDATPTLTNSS
Sequence of Fibroblast growth factor receptor 1 (Homo sapiens) (P11362 22-822 limits assumed): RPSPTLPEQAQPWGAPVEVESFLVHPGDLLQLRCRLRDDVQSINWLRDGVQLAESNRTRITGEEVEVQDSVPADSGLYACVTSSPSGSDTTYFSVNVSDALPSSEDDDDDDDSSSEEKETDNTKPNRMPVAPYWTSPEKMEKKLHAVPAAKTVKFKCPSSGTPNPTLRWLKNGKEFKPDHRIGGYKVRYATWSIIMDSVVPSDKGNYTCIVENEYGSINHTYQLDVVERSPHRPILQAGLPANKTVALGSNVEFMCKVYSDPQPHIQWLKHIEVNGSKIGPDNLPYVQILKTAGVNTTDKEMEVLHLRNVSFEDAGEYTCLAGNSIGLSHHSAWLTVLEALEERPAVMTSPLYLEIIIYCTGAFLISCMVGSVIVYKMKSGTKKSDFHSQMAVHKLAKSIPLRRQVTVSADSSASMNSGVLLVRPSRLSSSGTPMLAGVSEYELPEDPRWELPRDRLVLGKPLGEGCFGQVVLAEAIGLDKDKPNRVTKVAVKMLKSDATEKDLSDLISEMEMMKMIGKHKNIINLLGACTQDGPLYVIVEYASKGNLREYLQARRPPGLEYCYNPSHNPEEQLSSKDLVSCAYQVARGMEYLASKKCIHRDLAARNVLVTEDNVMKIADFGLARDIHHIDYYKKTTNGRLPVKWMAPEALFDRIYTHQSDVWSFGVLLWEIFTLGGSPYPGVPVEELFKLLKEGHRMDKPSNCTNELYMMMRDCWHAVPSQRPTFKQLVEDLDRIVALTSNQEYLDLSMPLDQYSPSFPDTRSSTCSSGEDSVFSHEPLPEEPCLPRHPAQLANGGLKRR
Sequence of Platelet-derived growth factor receptor beta (Homo sapiens) (P09619 whole entry): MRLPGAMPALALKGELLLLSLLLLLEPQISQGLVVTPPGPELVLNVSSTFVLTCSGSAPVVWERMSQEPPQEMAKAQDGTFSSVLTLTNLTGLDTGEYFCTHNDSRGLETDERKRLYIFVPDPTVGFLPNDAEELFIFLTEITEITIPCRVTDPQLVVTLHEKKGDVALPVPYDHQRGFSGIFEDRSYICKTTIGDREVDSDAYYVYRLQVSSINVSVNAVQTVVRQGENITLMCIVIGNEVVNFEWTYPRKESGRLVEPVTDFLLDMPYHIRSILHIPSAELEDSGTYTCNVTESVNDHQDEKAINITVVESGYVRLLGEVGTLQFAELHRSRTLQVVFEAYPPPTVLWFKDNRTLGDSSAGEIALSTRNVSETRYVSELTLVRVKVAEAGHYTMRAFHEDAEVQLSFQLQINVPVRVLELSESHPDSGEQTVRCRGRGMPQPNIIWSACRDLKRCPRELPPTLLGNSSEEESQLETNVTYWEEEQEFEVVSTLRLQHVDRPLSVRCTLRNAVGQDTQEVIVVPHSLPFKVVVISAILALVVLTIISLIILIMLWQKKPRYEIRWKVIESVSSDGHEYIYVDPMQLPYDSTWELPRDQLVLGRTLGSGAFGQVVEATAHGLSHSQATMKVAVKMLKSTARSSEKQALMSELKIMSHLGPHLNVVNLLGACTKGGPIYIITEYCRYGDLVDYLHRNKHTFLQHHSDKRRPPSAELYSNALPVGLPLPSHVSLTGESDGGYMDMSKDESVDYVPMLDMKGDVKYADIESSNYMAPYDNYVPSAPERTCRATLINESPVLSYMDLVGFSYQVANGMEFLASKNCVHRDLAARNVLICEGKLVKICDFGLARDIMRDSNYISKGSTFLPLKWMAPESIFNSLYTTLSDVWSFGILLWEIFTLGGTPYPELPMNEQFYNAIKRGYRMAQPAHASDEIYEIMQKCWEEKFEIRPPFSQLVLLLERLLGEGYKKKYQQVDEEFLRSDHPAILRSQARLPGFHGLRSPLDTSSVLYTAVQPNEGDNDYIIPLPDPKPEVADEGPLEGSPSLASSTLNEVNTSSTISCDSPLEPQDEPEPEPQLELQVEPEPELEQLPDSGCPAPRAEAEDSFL

## C=CC(=O)N1C(=O)CC(c2ccccc2)Sc2ccccc21 (stereo not drawn)
[1]
  inhibition: 1.7%
[2]
  inhibition: 0%
[3]
  inhibition: 0%
[4]
  inhibition: 0%
[5]
  inhibition: Active
Raji
  IC50: 74 µM
[6]
  inhibition: Tde
MOLT-4
  IC50: 85.9 µM
[7]
  IC50: 6.6 µM
HL-60
  IC50: 97.4 µM
[8]
  Drug metabolism: Metabolite_Detected
[9]
  inhibition: 0%
[10]
  inhibition: 26.9%
[11]
  inhibition: Active
[12]
  inhibition: 6.5%
NB-4
  IC50: 35.5 µM
[13]
  inhibition: 2.7%

## C=CC(=O)N1C(=O)CC(C)Sc2ccccc21 (stereo not drawn)
Raji
  IC50: 837 µM
MOLT-4
  IC50: 730 µM
[7]
  IC50: 20 µM
HL-60
  IC50: 199 µM
NB-4
  IC50: 227 µM

## C=CC(=O)N1C(=O)CC(c2ccc([N+](=O)[O-])cc2)Sc2ccccc21 (stereo not drawn)
Raji
  IC50: 34.8 µM
MOLT-4
  IC50: 91.5 µM
[7]
  IC50: 7.5 µM
HL-60
  IC50: 107 µM
[14]
  inhibition: 50.7%
NB-4
  IC50: 37.6 µM

## C=CC(=O)N1C(=O)CC(c2ccc(Cl)cc2)Sc2ccccc21 (stereo not drawn)
[1]
  inhibition: 7.4%
[15]
  viability at 24 h, up to 50 µM: > 80%
[2]
  inhibition: 0%
[3]
  inhibition: 88.3%
[4]
  inhibition: 73.9%
NB4-DR1
  IC50: 48.3 µM
[16]
  inhibition: 8%
Raji
  IC50: 18.4 µM
MOLT-4
  IC50: 82.4 µM
[7]
  IC50: 6.7 µM
HL-60
  IC50: 95.7 µM
Homo sapiens
  inhibition: 7%
[9]
  inhibition: 0%
[10]
  inhibition: 14%
[12]
  inhibition: 11.1%
[14]
  inhibition: 46.7%
[17]
  viability at 24 h, up to 50 µM: > 80%
NB-4
  IC50: 22.6 µM
[13]
  inhibition: 0%

## C=CC(=O)Nc1ccc(C2CC(=O)Nc3ccccc3S2)cc1 (stereo not drawn)
[7]
  IC50: > 100 µM

## C=CC(=O)N1C(=O)CC(c2ccccc2C(F)(F)F)Sc2ccccc21 (stereo not drawn)
Raji
  IC50: 50.3 µM
MOLT-4
  IC50: 84.4 µM
[7]
  IC50: 2.8 µM
HL-60
  IC50: 96.4 µM
[14]
  inhibition: 32%
NB-4
  IC50: 35.2 µM

## C=CC(=O)N1C(=O)CCSc2ccccc21
Raji
  IC50: 581 µM
MOLT-4
  IC50: 565 µM
[7]
  IC50: 17 µM
HL-60
  IC50: 44.8 µM
NB-4
  IC50: 22.4 µM

## C=CC(=O)N1C(=O)CC(c2ccc(C(F)(F)F)cc2)Sc2ccccc21 (stereo not drawn)
Raji
  IC50: 47.6 µM
MOLT-4
  IC50: 76.3 µM
[7]
  IC50: 15 µM
HL-60
  IC50: 106 µM
[14]
  inhibition: 20%
NB-4
  IC50: 38.6 µM

## C=CC(=O)N1C(=O)CC(c2ccc(OC)cc2)Sc2ccccc21 (stereo not drawn)
Raji
  IC50: 43.2 µM
MOLT-4
  IC50: 83.2 µM
[7]
  IC50: 6.2 µM
HL-60
  IC50: 92.1 µM
NB-4
  IC50: 32.9 µM

## [Cl-].[Li+] [CHLOROLITHIUM]
NB4-DR1
  IC50: 42500 µM
NB-4
  IC50: 5320 µM

## C=CC(=O)N1C(=O)CC(c2ccc(C#N)cc2)Sc2ccccc21 (stereo not drawn)
Raji
  IC50: 84.5 µM
MOLT-4
  IC50: 88.7 µM
[7]
  IC50: 6.2 µM
HL-60
  IC50: 115 µM
[14]
  inhibition: 92.9%
NB-4
  IC50: 62.4 µM

## C=CC(=O)N1C(=O)CC(c2ccc(-c3ccccc3)cc2)Sc2ccccc21 (stereo not drawn)
Raji
  IC50: 56.3 µM
MOLT-4
  IC50: 97.5 µM
[7]
  IC50: 5.8 µM
HL-60
  IC50: 118 µM
[14]
  inhibition: 13.4%
NB-4
  IC50: 57.7 µM

## C=CC(=O)N1C(=O)CC(c2ccccc2Cl)Sc2ccccc21 (stereo not drawn)
Raji
  IC50: 50.4 µM
MOLT-4
  IC50: 80.3 µM
[7]
  IC50: 2.5 µM
HL-60
  IC50: 91.4 µM
[14]
  inhibition: 61.8%
NB-4
  IC50: 33.8 µM

## CCC(=O)N1C(=O)CC(c2cccs2)Sc2ccccc21 (stereo not drawn)
[7]
  IC50: > 100 µM

## C=CC(=O)N1C(=O)CC(c2ccc(N3CCOCC3)cc2)Sc2ccccc21 (stereo not drawn)
Raji
  IC50: 56.2 µM
MOLT-4
  IC50: 65 µM
[7]
  IC50: 15 µM
HL-60
  IC50: 98 µM
NB-4
  IC50: 42.4 µM

## C=CC(=O)N1C(=O)CC(c2ccc(C)cc2)Sc2ccccc21 (stereo not drawn)
Raji
  IC50: 75.5 µM
MOLT-4
  IC50: 87.6 µM
[7]
  IC50: 4.8 µM
HL-60
  IC50: 94.4 µM
[14]
  inhibition: 30%
NB-4
  IC50: 37.3 µM

## C=CC(=O)NCCN1C(=O)CC(c2ccccc2)Sc2ccccc21 (stereo not drawn)
[7]
  IC50: > 100 µM

## C=CC(=O)N1C(=O)CC(c2cccs2)Sc2ccccc21 (stereo not drawn)
[1]
  inhibition: 0%
[2]
  inhibition: 3.1%
[3]
  inhibition: 18.8%
[4]
  inhibition: 0%
[16]
  inhibition: 0%
Raji
  IC50: 659 µM
MOLT-4
  IC50: 557 µM
[7]
  IC50: 4.9 µM
HL-60
  IC50: 695 µM
Homo sapiens
  inhibition: 22%
[9]
  inhibition: 0%
[10]
  inhibition: 26.3%
[12]
  inhibition: 0%
NB-4
  IC50: 765 µM
[13]
  inhibition: 7.8%

## Cc1ccc(C(=O)Nc2ccc(CN3CCN(C)CC3)c(C(F)(F)F)c2)cc1C#Cc1cnc2cccnn12
[18]
  IC50: 0.0007 µM

## C=CC(=O)N1C(=O)CC(c2ccc(C(=O)OC)cc2)Sc2ccccc21 (stereo not drawn)
[15]
  viability at 24 h, up to 50 µM: > 80%
NB4-DR1
  IC50: 93.1 µM
Raji
  IC50: 89.6 µM
MOLT-4
  IC50: 79.6 µM
[7]
  IC50: 6 µM
HL-60
  IC50: 102 µM
[17]
  viability at 24 h, up to 50 µM: > 80%
NB-4
  IC50: 24.4 µM

## C=CC(=O)N1C(=O)CC(c2ccc(Br)cc2)Sc2ccccc21 (stereo not drawn)
Raji
  IC50: 51.3 µM
MOLT-4
  IC50: 106 µM
[7]
  IC50: 6.4 µM
HL-60
  IC50: 126 µM
[14]
  inhibition: 33.4%
NB-4
  IC50: 59.4 µM

## C=CC(=O)N1C(=O)CC(c2cccc(Cl)c2)Sc2ccccc21 (stereo not drawn)
Raji
  IC50: 47.1 µM
MOLT-4
  IC50: 77.5 µM
[7]
  IC50: 4 µM
HL-60
  IC50: 93.1 µM
NB-4
  IC50: 31.7 µM
